From ChEMBL document CHEMBL1138571, “Design, synthesis and evaluation of tetrahydropyran based COX-1/-2 inhibitors” (Eur J Med Chem, 2009)
pIC50: −log10 of the molar value.

What was measured:
[1] = target: T1, Prostaglandin G/H synthase 1 (Ovis aries, UniProt P05979); assay: Inhibition of ovine COX1
T1 sequence (P05979 whole entry): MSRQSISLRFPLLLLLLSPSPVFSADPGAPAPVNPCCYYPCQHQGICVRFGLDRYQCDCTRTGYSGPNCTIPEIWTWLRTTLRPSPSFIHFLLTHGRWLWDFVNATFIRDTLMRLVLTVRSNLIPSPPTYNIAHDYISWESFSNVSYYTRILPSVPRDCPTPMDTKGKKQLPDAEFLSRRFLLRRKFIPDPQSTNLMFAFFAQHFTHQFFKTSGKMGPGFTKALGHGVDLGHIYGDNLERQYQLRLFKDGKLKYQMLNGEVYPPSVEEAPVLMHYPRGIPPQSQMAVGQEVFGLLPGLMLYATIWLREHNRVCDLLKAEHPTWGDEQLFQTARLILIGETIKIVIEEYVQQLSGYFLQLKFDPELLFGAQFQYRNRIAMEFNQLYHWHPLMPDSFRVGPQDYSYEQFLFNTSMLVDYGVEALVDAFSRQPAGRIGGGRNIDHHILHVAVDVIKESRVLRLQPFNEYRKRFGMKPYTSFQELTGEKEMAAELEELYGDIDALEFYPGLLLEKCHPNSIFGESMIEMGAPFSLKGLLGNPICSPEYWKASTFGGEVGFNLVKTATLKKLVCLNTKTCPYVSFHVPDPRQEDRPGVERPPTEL

[2] = target: T2, Prostaglandin G/H synthase 2 (Ovis aries, UniProt P79208); assay: Inhibition of ovine COX2
T2 sequence (P79208 whole entry): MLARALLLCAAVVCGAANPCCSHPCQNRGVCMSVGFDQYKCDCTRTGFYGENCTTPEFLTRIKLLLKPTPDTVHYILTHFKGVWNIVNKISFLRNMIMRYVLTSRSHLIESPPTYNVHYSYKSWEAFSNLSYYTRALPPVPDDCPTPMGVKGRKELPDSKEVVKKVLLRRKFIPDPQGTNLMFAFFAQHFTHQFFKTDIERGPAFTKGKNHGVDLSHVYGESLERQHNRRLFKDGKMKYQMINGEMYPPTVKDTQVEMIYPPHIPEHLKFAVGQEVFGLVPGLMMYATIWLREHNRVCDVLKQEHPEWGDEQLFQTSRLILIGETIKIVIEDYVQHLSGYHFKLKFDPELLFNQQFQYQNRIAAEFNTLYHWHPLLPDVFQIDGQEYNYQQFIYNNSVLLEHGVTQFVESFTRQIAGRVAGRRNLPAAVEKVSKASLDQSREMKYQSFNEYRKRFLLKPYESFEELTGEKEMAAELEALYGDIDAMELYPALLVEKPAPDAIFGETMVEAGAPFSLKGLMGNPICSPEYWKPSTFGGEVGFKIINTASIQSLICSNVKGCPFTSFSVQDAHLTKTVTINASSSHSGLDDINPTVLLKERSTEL

[3] = target: T3, Prostaglandin G/H synthase 1 (Ovis aries) (UniProt P05979); assay: Inhibition of ovine COX1 at 10 uM
T3 sequence (whole entry): T1 sequence (P05979 whole entry)
How it was run: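 Ovine COX-1 enzyme assay in 96-well format following a standard procedure. Compounds were tested at a single concentration of 10^-5 M, in duplicate. Results are expressed as % inhibition.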

Row | pIC50 [1] | pIC50 [2] | inhibition [3] [%] | Compound
1 | < 5.00 | > 6.00 | 42 | CCSC[C@@H]1C[C@](C)(O)C[C@H](c2ccc(F)cc2)O1
2 | < 5.00 | < 5.00 | 32 | C[C@]1(O)C[C@@H](CSC#N)O[C@@H](c2ccc(Br)cc2)C1
3 |  |  | 96 | CC(C)Cc1ccc(C(C)C(=O)O)cc1 (configuration not stated)
4 | < 5.00 | < 5.00 | 29 | C[C@]1(O)C[C@@H](CSC#N)O[C@@H](c2ccc([N+](=O)[O-])cc2)C1
5 | < 5.00 | < 5.00 | 34 | CCSC[C@@H]1C[C@](C)(O)C[C@H](c2ccc([N+](=O)[O-])cc2)O1
6 | < 5.00 | 6.00 | 34 | C[C@]1(O)C[C@@H](CSC#N)O[C@@H](c2ccc(F)cc2)C1
7 | < 5.00 | < 5.00 | 24 | CCSC[C@@H]1C[C@](C)(O)C[C@H](c2ccc(Br)cc2)O1
8 | < 5.00 | < 5.00 | 34 | CCSC[C@@H]1C[C@](C)(O)C[C@H](c2ccc(Cl)cc2)O1
